Experimental data: ChEMBL document CHEMBL1135543, “Alpha(1)-adrenoceptor antagonists. 4. Pharmacophore-based design, synthesis, and biological evaluation of new imidazo-, benzimidazo-, and indoloarylpiperazine derivatives” (J Med Chem, 2002)

Key:
[1] = biological target: T1, Adrenergic receptor alpha-2 (Rattus norvegicus, UniProt P22086+P19328+P22909); test: Binding affinity against Alpha-2 adrenergic receptor by displacing [3H]rauwolscine radioligand in rat cortex membrane; type: cell membranes, Brain
T1 sequence (P22086 whole entry): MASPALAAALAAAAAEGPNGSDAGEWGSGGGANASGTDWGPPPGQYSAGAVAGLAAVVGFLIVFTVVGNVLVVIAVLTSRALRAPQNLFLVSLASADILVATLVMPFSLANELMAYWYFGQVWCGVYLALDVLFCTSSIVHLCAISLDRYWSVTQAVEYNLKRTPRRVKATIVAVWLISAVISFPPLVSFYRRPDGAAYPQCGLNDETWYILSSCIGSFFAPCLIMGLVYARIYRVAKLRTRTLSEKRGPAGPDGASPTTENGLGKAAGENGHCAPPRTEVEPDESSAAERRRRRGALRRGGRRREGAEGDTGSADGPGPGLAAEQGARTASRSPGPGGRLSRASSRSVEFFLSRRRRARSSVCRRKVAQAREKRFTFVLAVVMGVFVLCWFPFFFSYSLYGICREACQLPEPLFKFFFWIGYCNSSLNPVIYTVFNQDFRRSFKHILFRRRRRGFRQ
T1 sequence (P19328 whole entry): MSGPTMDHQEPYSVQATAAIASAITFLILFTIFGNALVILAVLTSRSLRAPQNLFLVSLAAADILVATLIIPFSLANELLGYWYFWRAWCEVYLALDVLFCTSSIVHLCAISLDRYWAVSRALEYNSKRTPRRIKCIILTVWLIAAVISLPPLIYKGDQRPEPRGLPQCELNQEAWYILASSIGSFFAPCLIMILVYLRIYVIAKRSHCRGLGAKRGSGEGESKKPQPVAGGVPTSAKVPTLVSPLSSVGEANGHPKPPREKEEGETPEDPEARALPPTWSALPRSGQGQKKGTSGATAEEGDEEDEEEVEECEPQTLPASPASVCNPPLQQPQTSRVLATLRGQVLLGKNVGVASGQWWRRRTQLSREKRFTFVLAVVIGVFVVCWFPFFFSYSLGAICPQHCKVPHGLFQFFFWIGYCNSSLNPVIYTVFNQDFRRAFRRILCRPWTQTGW
T1 sequence (P22909 whole entry): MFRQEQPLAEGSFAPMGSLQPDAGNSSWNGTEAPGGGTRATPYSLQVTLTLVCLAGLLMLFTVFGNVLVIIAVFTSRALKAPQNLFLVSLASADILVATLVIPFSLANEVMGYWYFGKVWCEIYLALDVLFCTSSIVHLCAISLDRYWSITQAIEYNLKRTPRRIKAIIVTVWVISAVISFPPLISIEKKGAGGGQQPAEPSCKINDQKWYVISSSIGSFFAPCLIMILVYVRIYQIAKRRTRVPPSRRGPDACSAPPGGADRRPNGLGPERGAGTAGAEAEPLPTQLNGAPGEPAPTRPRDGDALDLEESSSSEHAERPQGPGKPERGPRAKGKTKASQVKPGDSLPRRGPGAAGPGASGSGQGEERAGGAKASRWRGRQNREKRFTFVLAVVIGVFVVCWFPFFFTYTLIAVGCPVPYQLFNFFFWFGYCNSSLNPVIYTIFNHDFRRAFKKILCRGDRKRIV

[2] = biological target: T2, 5-hydroxytryptamine receptor 1A (Rattus norvegicus, UniProt P19327); test: Binding affinity against 5-hydroxytryptamine 1A receptor by displacing [3H]8-OH-DPAT radioligand in rat cortex membrane; type: cell membranes
T2 sequence (P19327 whole entry): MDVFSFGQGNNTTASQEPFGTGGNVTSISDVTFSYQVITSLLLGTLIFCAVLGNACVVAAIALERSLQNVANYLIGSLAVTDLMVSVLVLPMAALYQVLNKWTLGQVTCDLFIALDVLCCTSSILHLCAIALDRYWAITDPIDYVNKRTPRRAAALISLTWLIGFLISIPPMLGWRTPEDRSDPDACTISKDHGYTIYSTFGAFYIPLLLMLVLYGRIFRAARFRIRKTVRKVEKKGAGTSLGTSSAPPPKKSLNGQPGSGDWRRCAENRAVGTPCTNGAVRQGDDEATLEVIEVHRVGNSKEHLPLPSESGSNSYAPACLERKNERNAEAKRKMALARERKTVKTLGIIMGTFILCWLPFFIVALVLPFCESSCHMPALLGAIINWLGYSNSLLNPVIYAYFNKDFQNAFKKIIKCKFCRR
Procedure, shortened: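 Rat cortex membranes, pre-incubated 10 min at 37 °C to remove endogenous 5-HT, stored at –80 °C, then resuspended in 50 mM Tris-HCl pH 7.4 (0.2–0.3 mg protein). GF/C filtration, scintillation counting.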

[3] = biological target: T3, Adrenergic receptor alpha-1 (Rattus norvegicus, UniProt P15823+P23944+P43140); test: Intrinsic activity for displacement of [3H]- prazosin from Alpha-1 adrenergic receptor of rat cerebral cortex membrane in the presence of 1 nM GTP; type: tissue-based
T3 sequence (P15823 whole entry): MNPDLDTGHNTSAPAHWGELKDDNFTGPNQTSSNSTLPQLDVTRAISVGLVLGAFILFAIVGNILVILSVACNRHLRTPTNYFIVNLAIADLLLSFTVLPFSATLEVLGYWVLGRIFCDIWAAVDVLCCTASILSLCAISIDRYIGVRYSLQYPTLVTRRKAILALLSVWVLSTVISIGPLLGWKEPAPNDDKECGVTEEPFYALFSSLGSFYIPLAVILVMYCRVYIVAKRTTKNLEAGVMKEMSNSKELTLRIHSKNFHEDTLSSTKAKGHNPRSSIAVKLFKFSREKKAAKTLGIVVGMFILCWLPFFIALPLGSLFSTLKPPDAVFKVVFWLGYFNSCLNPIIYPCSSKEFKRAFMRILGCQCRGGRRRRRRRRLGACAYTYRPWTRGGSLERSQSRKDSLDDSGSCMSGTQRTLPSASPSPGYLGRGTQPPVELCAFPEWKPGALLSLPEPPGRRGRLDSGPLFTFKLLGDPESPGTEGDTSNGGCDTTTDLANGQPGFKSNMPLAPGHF
T3 sequence (P23944 whole entry): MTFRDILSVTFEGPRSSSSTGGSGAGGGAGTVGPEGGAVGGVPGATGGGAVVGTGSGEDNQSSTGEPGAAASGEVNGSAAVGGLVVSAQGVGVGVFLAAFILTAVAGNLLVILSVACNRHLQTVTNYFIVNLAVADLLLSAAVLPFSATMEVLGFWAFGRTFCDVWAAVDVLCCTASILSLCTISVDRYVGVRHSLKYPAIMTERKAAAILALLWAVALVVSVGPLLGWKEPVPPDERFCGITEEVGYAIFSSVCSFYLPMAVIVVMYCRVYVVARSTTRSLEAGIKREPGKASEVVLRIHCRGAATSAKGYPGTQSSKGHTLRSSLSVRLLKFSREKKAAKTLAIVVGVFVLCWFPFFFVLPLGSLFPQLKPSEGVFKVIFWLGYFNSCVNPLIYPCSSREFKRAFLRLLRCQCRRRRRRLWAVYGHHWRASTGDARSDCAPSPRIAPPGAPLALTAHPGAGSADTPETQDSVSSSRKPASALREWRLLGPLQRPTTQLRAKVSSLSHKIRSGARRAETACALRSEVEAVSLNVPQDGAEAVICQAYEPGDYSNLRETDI
T3 sequence (P43140 whole entry): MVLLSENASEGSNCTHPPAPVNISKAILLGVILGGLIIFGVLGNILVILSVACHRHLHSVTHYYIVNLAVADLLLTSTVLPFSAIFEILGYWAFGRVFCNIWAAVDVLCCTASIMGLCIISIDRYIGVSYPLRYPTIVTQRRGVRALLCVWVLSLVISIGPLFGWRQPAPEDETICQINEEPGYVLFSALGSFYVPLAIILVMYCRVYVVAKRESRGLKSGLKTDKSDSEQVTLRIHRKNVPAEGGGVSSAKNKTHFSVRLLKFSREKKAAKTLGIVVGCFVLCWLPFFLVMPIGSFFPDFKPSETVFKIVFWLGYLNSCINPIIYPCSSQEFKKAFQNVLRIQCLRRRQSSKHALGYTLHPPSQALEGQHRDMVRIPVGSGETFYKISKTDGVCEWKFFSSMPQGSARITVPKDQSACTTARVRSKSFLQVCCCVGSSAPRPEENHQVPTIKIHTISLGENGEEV

[4] = biological target: T3, Adrenergic receptor alpha-1; test: Intrinsic activity for displacement of [3H]- prazosin from Alpha-1 adrenergic receptor of rat cerebral cortex membrane in the absence of 1 nM GTP; type: tissue-based
[5] = biological target: T3, Adrenergic receptor alpha-1; test: Binding affinity against Alpha-1 adrenergic receptor by displacing [3H]prazosin radioligand in rat cortex membrane.; type: cell membranes, Brain
[6] = biological target: T3, Adrenergic receptor alpha-1; test: Intrinsic activity against Alpha-1 adrenergic receptor expressed as displacement of [3H]prazosin from rat cerebral cortex membrane in the absence of 1 nM GTP; type: tissue-based
Procedure, shortened: (§1)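 [3H]prazosin competition on rat cerebral cortex membranes, run with and without GTP (1 nM in table footnote, 1 mM in text). The GTP shift is the ratio of the affinity constant with GTP to that without. Values are means ± SEM of three experiments.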

[7] = biological target: T3, Adrenergic receptor alpha-1; test: Intrinsic activity against Alpha-1 adrenergic receptor expressed as displacement of [3H]prazosin from rat cerebral cortex membrane in the presence of 1 nM GTP; type: tissue-based; procedure, shortened: as §1

Row | SMILES | Ki [1] [µM] | Ki [2] [µM] | Ki [3] [µM] | Ki [4] [µM] | Ki [5] [µM] | Ki [6] [µM] | Ki [7] [µM]
1 | O=c1ccc(-n2ccnc2)nn1CCCCCCCN1CCN(c2ccccc2Cl)CC1 | 0.0245 | 0.123 | 0.00833 | 0.0049 | 0.0046 |  | 
2 | COc1ccccc1N1CCN(CCCCn2nc(-n3ccc4ccccc43)ccc2=O)CC1 | 0.02 | 0.253 |  |  |  | 0.001 | 0.0016
